From article PMC4445677 (Journal of the American Chemical Society, 2014) come the findings set out here.

Entries after “also recorded” stand apart in the source; their conditions may differ.

The test system of experiment [1] is WT-ARTD1. Put plainly: Auto-ADP-ribosylation by click conjugation to biotin-azide reporter, WT-ARTD1. The class given is biochemical, human. To be noted: NAD+ analogue as substrate; up to 250 μM for 5-Et-6-a-NAD+.
The subject of experiment [2] is KA-ARTD2. Put plainly: Auto-ADP-ribosylation, KA-ARTD2. The experiment is classed as biochemical, human. To be noted: lysine to alanine mutant.
Experiment [3] deals with KA-ARTD1. Put plainly: Auto-ADP-ribosylation by click conjugation to biotin-azide reporter, KA-ARTD1. The class given is biochemical, human. To be noted: NAD+ analogue as substrate; increasing concentrations.
Experiment [4] has as its system WT-ARTD2. Put plainly: Auto-ADP-ribosylation, WT-ARTD2. The class given is biochemical, human. To be noted: up to 250 μM.
The subject of experiment [5] is KA-ARTD6. To be noted: lysine to alanine mutant.
Experiment [6] has as its system WT-ARTD6. To be noted: up to 250 μM.
The test system of experiment [7] is nuclear extracts from human embryonic kidney (HEK) 293T cells. The experiment is described as follows: Labeling of ADP-ribosylation protein targets in nuclear extracts. The class given is biochemical. To be noted: HEK 293T nuclear extracts; for protein labeling in nuclear extracts, NAD+ analogue alone: endogenous ARTDs only, 5-Et-6-a-NAD+ 250 μM, 6-a-NAD+ 100 μM. The method, boiled down: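 Nuclear extracts from human HEK 293T cells are treated with a modified NAD+ analogue (250 μM), either alone or with added KA-ARTD1. Parent 6-a-NAD+ alone on extract serves as the positive control for ADP-ribose detection. Labelled targets are detected by click chemistry with biotin–azide and immunoblot, using a Ponceau S-stained membrane as the loading control.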

Experiment [8] addresses wild-type ARTD1 (WT-ARTD1) (Homo sapiens, UniProt P09874). Put plainly: Inhibition of ADP-ribose transfer to Histone H1 using 6-a-NAD+. The class given is biochemical.
Experiment [9] addresses K903A ARTD1 (KA-ARTD1) (Homo sapiens, UniProt P09874, K903A). The experiment is described as above. The class given is biochemical.

Chain of K903A ARTD1 (KA-ARTD1) (P09874 whole entry K903A): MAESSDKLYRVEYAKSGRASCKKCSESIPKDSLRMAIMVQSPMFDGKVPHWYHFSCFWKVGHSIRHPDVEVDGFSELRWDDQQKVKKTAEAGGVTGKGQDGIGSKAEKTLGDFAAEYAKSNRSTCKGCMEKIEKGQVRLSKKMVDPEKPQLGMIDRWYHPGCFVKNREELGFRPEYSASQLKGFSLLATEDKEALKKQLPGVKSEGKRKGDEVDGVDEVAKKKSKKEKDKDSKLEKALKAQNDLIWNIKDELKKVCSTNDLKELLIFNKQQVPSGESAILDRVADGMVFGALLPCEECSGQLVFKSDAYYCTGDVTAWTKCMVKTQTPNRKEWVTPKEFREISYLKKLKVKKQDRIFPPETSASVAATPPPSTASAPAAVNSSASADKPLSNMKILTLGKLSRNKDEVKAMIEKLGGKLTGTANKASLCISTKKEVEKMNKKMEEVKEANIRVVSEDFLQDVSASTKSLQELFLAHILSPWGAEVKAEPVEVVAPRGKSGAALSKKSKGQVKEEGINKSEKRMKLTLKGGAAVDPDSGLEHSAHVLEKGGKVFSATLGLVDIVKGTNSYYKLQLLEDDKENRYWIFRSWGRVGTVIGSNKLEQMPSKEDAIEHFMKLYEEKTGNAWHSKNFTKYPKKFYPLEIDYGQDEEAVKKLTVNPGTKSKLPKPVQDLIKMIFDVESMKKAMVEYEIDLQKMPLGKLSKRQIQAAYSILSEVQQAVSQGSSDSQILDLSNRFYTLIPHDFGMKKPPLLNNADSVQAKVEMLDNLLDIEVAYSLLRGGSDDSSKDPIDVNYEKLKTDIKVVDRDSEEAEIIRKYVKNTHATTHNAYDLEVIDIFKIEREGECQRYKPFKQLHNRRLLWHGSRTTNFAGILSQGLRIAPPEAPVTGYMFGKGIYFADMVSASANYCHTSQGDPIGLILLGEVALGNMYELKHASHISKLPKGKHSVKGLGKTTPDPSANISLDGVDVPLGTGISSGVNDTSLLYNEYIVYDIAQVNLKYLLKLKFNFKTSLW
Chain of wild-type ARTD1 (WT-ARTD1) (P09874 whole entry): as the sequence (P09874 whole entry K903A) above, with A903K counted along it

In the case of 5-Et-6-a-NAD^+, the “auto-ADPr (modification) of WT-ARTD1” value in [1] was “no modification of WT-ARTD1 was detected”. Moreover, in [2], the “modification of KA-ARTD2” value is on record as “conferred sensitivity”. Also, in experiment [3], the “auto-ADPr (modification) of KA-ARTD1” value is given as “only mono-ADPr of KA-ARTD1; also recorded: resulted in auto-ADPr of KA-ARTD1”. Moreover, the “modification of WT-ARTD2” value in experiment [4] was “no modification”. Further, the “modification of KA-ARTD6” value in experiment [5] is given as “conferred sensitivity”. The “modification of WT-ARTD6” value in experiment [6] is recorded as “no modification”. For the same compound, the “protein labeling in nuclear extracts in the presence of KA-ARTD1” value in experiment [7] (250 μM plus KA-ARTD1) is on record as “extensive labeling”. Also, in experiment [7], the “protein labeling in nuclear extracts, NAD+ analogue alone” value is recorded as “no labeling was detected”.
In general, IC50 refers to the midpoint of a concentration-inhibition curve. A higher IC50 goes with a need for much substance. Consider `CCc1cncc(C(N)=O)c1` [5-ethyl-nicotinamide], for which the concentration for half-maximal inhibition (IC50) in experiment [8] was 2.36 ± 0.368 mM; in experiment [9], 0.165 ± 0.011 mM. Moreover, the “selectivity for KA-ARTD1 over WT-ARTD1” value in experiment [9] (ratio of IC50 values WT-ARTD1 / KA-ARTD1) is listed as 14 fold.
As to “6-alkyne-NAD^+ [6-a-NAD^+, reference compound]”, the “auto-ADPr (modification) of WT-ARTD1” value in experiment [1] is “extensive poly-ADPr of WT-ARTD1”. Further, the “auto-ADPr (modification) of KA-ARTD1” value in experiment [3] is on record as “only mono-ADPr of KA-ARTD1”. Moreover, in experiment [7], the “protein labeling in nuclear extracts, NAD+ analogue alone” value is given as “labeling of several proteins”.
